Measurements reported in ChEMBL document CHEMBL1149101, “New antibacterial agents derived from the DNA gyrase inhibitor cyclothialidine” (J Med Chem, 2004).
Converted amounts (≈) assume the structure as drawn.

Key:
[1] = Range for minimum inhibitory concentration against Staphylococcus aureus; 4->64; assay type: functional
Staphylococcus aureus [2] = assay: Minimum inhibitory concentration against Staphylococcus aureus; assay type: functional
[3] = Range for minimum inhibitory concentration against Enterococcus faecalis; 1-4; assay type: functional
Mus musculus = organism: Mus musculus; assay: Percentage of binding to the mice plasma protein was determined; assay type: functional
Staphylococcus aureus [4] = assay: In vivo effective dose was determined in septicaemic mice (Staphylococcus aureus Smith) when administration iv; assay type: functional
Summary of the method: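 Compound given iv as a gelatine microsuspension at 1 and 3 h post-challenge, 5 mice per group. ED50 (mg/kg) from day-4 survival by probit analysis.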

[5] = Range for minimum inhibitory concentration against Staphylococcus aureus; 0.5-2; assay type: functional
[6] = test system: Stenotrophomonas maltophilia; assay: Minimum inhibitory concentration against Xanthomonas maltophilia AC739; assay type: functional
Summary of the method: (§1)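 NCCLS agar dilution on Mueller–Hinton agar, compound incorporated into melted medium at 50 °C. Inoculum about 10⁴ CFU/spot from diluted overnight cultures, multipoint-applied.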

Enterococcus faecalis [7] = assay: Minimum inhibitory concentration against Enterococcus faecalis; assay type: functional
Summary of the method: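 Agar dilution per NCCLS on Mueller–Hinton agar, strain E. faecalis 6 (listed as S. faecalis 6). Compound incorporated into melted medium at 50 °C just before pouring plates. Inoculum about 10⁴ CFU/spot from diluted overnight culture, applied with multipoint inoculator.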

[8] = Minimum inhibitory concentration against Enterococcus faecalis
Escherichia coli = assay: Minimum inhibitory concentration against Escherichia coli 25922; assay type: functional; summary of the method: as §1
HeLa = assay: Cytotoxicity in HeLa cells; assay type: cell-based
Enterococcus faecalis [9] = assay: Minimum inhibitory concentration against Enterococcus faecalis 6; assay type: functional; summary of the method: as §1
Streptococcus pyogenes = assay: Minimum inhibitory concentration against Streptococcus pyogenes b15; conditions: Streptococcus pyogenes; read-out: MIC
Staphylococcus aureus [10] = assay: Minimum inhibitory concentration against Staphylococcus aureus Smith; assay type: functional; summary of the method: as §1
[11] = molecular target: T1, DNA gyrase (Escherichia coli) (UniProt P0AES6+P0AES4)
Staphylococcus aureus [12] = assay: Minimum inhibitory concentration against Staphylococcus aureus ATCC 25923; assay type: functional; summary of the method: as §1
[13] = test system: Staphylococcus epidermidis; assay: Minimum inhibitory concentration against Staphylococcus epidermidis 16/2; assay type: functional; summary of the method: as §1
Neisseria meningitidis = assay: Minimum inhibitory concentration against Neisseria meningitides 69480; assay type: functional
Summary of the method: (§2)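 Agar dilution per NCCLS in BB2 agar + 1% Isovitalex + 7.5% sheep blood + menadione, compound added to melted medium at 50 °C. About 10⁴ CFU/spot from diluted overnight cultures, multipoint-inoculated.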

Micrococcus luteus = assay: Minimum inhibitory concentration against Micrococcus luteus ATCC 8340; assay type: functional; summary of the method: as §2
[14] = molecular target: T1, DNA gyrase (Escherichia coli); assay: Maximum noneffective concentration against Escherichia coli DNA gyrase; assay type: protein-complex assay
Summary of the method: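 Gyrase A2B2 complex reconstituted from equimolar subunits (25 °C, 0.5 h). Relaxed pUC18 DNA incubated with enzyme at 37 °C for 0.5 h, compound 0.001–100 μg/mL. Products resolved on 0.8% agarose gel. MNEC, read visually, is the highest concentration still allowing complete plasmid supercoiling.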

Staphylococcus aureus [15] = assay: Minimum inhibitory concentration against Staphylococcus aureus 887; assay type: functional; summary of the method: as §2
[16] = Range for minimum inhibitory concentration against Staphylococcus aureus 0.5->[…]; assay type: functional
[17] = Range for minimum inhibitory concentration against Enterococcus faecium; 2-8; assay type: functional
[18] = Range for minimum inhibitory concentration against Enterococcus faecalis;4-8; assay type: functional
[19] = Range for minimum inhibitory concentration against Staphylococcus aureus; 0.06->64; assay type: functional
[20] = Range for minimum inhibitory concentration against Staphylococcus aureus; 0.5->[…]; assay type: functional
[21] = Staphylococcus aureus, read-out: MIC
[22] = Staphylococcus aureus, ATCC 25923, read-out: MIC

SMILES | MIC50 (Staphylococcus aureus [2]) [µg/mL] | MIC90 (Staphylococcus aureus [2]) [µg/mL] | MIC [6] [µg/mL] | MIC (Escherichia coli) [µg/mL] | MIC (Enterococcus faecalis [9]) [µg/mL] | MIC (Staphylococcus aureus [10]; [21]) [µg/mL] | MIC (Staphylococcus aureus [12]; [22]) [µg/mL] | MIC [13] [µg/mL] | also measured
COc1cccc(OC)c1C(=O)N[C@@H]1C(=O)N2[C@@H]1SC(C)(C)[C@@H]2C(=O)O [METHICILLIN] | 32 (≈ 84.1 µM) | > 64 |  |  |  |  |  |  | Range [1]: 64 µg/mL
CN[C@H](CC(C)C)C(=O)N[C@H]1C(=O)N[C@@H](CC(N)=O)C(=O)N[C@H]2C(=O)N[C@H]3C(=O)N[C@H](C(=O)N[C@H](C(=O)O)c4cc(O)cc(O)c4-c4cc3ccc4O)[C@H](O)c3ccc(c(Cl)c3)Oc3cc2cc(c3O[C@@H]2O[C@H](CO)[C@@H](O)[C@H](O)[C@H]2O[C@H]2C[C@](C)(N)[C@H](O)[C@H](C)O2)Oc2ccc(cc2Cl)[C@H]1O [VANCOMYCIN] | 1 (≈ 0.69 µM) | 2 (≈ 1.38 µM) | > 64 | > 64 |  |  |  |  | Range [3]: 4 µg/mL; Activity (Mus musculus): 25%; ED50 (Staphylococcus aureus [4]): 1.5 mg/kg; Range [5]: 2 µg/mL; MIC50 (Enterococcus faecalis [7]): 2 µg/mL (≈ 1.38 µM); MIC90 [8]: 4 µg/mL (≈ 2.76 µM)
COC(=O)[C@@H]1CSCc2c(O)cc(OC)c(C)c2C(=O)OCCCCC(=O)N1 |  |  | 16 (≈ 38.9 µM) | > 64 | 4 (≈ 9.72 µM) | 2 (≈ 4.86 µM) | 4 (≈ 9.72 µM) | 1 (≈ 2.43 µM) | IC50 (HeLa): > 50 µg/mL; MIC (Streptococcus pyogenes): 4 µg/mL (≈ 9.72 µM); MIC (Staphylococcus aureus [10]): 2 µg/mL (≈ 4.86 µM); MNEC [11]: 0.05 µg/mL; MIC (Staphylococcus aureus [12]): 4 µg/mL (≈ 9.72 µM)
COC(=O)[C@@H]1CSCc2c(O)cc(OC)c(C)c2C(=O)OCCC(=O)N1 |  |  | > 64 | > 64 | > 64 | 64 (≈ 167 µM) | > 64 | 8 (≈ 20.9 µM) | MIC (Neisseria meningitidis): 32 µg/mL (≈ 83.5 µM); MIC (Micrococcus luteus): 16 µg/mL (≈ 41.7 µM); MNEC [11]: 0.25 µg/mL; MNEC [14]: 0.5 µg/mL; MIC (Staphylococcus aureus [12]): 64 µg/mL (≈ 167 µM); MIC (Staphylococcus aureus [15]): > 64 µg/mL
CN(C)[C@@H]1C(O)=C(C(N)=O)C(=O)[C@@]2(O)C(O)=C3C(=O)c4c(O)cccc4[C@@](C)(O)[C@H]3C[C@@H]12 [TETRACYCLINE] | > 16 | > 16 |  |  |  |  |  |  | Range [16]: 16 µg/mL
CO[C@@H]1[C@@H](OC(N)=O)[C@@H](O)[C@H](Oc2ccc3c(O)c(NC(=O)c4ccc(O)c(CC=C(C)C)c4)c(=O)oc3c2C)OC1(C)C [NOVOBIOCIN] |  |  | > 64 | > 64 | 4 (≈ 6.53 µM) | 0.12 (≈ 0.196 µM) | 0.25 (≈ 0.408 µM) | 0.25 (≈ 0.408 µM) | MIC (Streptococcus pyogenes): 1 µg/mL (≈ 1.63 µM); Range [17]: 8 µg/mL; Range [18]: 8 µg/mL; ED50 (Staphylococcus aureus [4]): 3 mg/kg; MIC50 (Enterococcus faecalis [7]): 4 µg/mL (≈ 6.53 µM); MIC90 (Enterococcus faecalis [7]): 8 µg/mL (≈ 13.1 µM)
C[C@@H](O)[C@H]1C(=O)N2C(C(=O)O)=C(SCCNC=N)C[C@H]12 [IMIPENEM ANHYDROUS] | 4 (≈ 13.4 µM) | 16 (≈ 53.4 µM) |  |  |  |  |  |  | Range [19]: 64 µg/mL
O=C(O)c1cn(C2CC2)c2cc(N3CCNCC3)c(F)cc2c1=O [CIPROFLOXACIN] | 0.5 (≈ 1.51 µM) | > 16 |  |  |  |  |  |  | Range [20]: 16 µg/mL
